Source: ChEMBL document CHEMBL3621107, “Ring fusion strategy for synthesis and lead optimization of sulfur-substituted anthra[1,2-c][1,2,5]thiadiazole-6,11-dione derivatives as promising scaffold of antitumor agents” (Eur J Med Chem, 2015)

Legend:
Type in all cases: functional
M14 = assay: Cytotoxicity against human M14 cells assessed as cell growth at 10 uM after 48 hrs by SRB assay relative to control; details: M14, 48 h, read-out: Activity
Method in brief: (§1)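 First-stage NCI-60 screen by the NCI Developmental Therapeutics Program. Each compound was tested once at a single concentration of 10 μM against the 60-cell-line panel. Growth percentage was reported for each cell line.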

MDA-MB-435 = assay: Cytotoxicity against human MDA-MB-435 cells assessed as cell growth at 10 uM after 48 hrs by SRB assay relative to control; details: MDA-MB-435, 48 h, read-out: Activity
Method in brief: (§2)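 First-stage NCI DTP one-dose screen against the 60 human tumour cell line panel. Compounds were tested at a single 10 μM level, and results are given as growth percentage.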

SK-MEL-2 = assay: Cytotoxicity against human SK-MEL-2 cells assessed as cell growth at 10 uM after 48 hrs by SRB assay relative to control; details: SK-MEL-2, 48 h, read-out: Activity; method in brief: as §2
UACC-257 = assay: Cytotoxicity against human UACC257 cells assessed as cell growth at 10 uM after 48 hrs by SRB assay relative to control; details: UACC-257, 48 h, read-out: Activity
Method in brief: (§3)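 NCI-60 one-dose screen run by NCI DTP: each cell line exposed to a single 10 µM dose, and percentage growth recorded against untreated growth.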

OVCAR-3 = assay: Cytotoxicity against human OVCAR3 cells assessed as cell growth at 10 uM after 48 hrs by SRB assay relative to control; details: OVCAR-3, 48 h, read-out: Activity; method in brief: as §2
OVCAR-8 = assay: Cytotoxicity against human OVCAR8 cells assessed as cell growth at 10 uM after 48 hrs by SRB assay relative to control; details: OVCAR-8, 48 h, read-out: Activity; method in brief: as §2
SK-OV-3 = assay: Cytotoxicity against human SKOV3 cells assessed as cell growth at 10 uM after 48 hrs by SRB assay relative to control; details: SK-OV-3, 48 h, read-out: Activity; method in brief: as §2
A498 = assay: Cytotoxicity against human A498 cells assessed as cell growth at 10 uM after 48 hrs by SRB assay relative to control; details: A498, 48 h, read-out: Activity; method in brief: as §1
RXF 393 = assay: Cytotoxicity against human RXF393 cells assessed as cell growth at 10 uM after 48 hrs by SRB assay relative to control; details: RXF 393, 48 h, read-out: Activity; method in brief: as §2
TK-10 = assay: Cytotoxicity against human TK10 cells assessed as cell growth at 10 uM after 48 hrs by SRB assay relative to control; details: TK-10, 48 h, read-out: Activity; method in brief: as §3
UO-31 = assay: Cytotoxicity against human UO31 cells assessed as cell growth at 10 uM after 48 hrs by SRB assay relative to control; details: UO-31, 48 h, read-out: Activity; method in brief: as §3
DU-145 = assay: Cytotoxicity against human DU145 cells assessed as cell growth at 10 uM after 48 hrs by SRB assay relative to control; details: DU-145, 48 h, read-out: Activity; method in brief: as §1
MDA-MB-231 = assay: Cytotoxicity against human MDA-MB-231 cells assessed as cell growth at 10 uM after 48 hrs by SRB assay relative to control; details: MDA-MB-231, 48 h, read-out: Activity; method in brief: as §2
[1] = Cytotoxicity against human Hs578T cells assessed as cell growth at 10 uM after 48 hrs by SRB assay relative to control; details: Hs-578T, read-out: Activity; method in brief: as §1
T47D = assay: Cytotoxicity against human T47D cells assessed as cell growth at 10 uM after 48 hrs by SRB assay relative to control; details: read-out: Activity; method in brief: as §3
K562 = assay: Cytotoxicity against human K562 cells assessed as cell growth at 10 uM after 48 hrs by SRB assay relative to control; details: K562, 48 h, read-out: Activity; method in brief: as §1
A549 = assay: Cytotoxicity against human A549 cells assessed as cell growth at 10 uM after 48 hrs by SRB assay relative to control; details: A549, 48 h, read-out: Activity; method in brief: as §1
HOP-92 = assay: Cytotoxicity against human HOP92 cells assessed as cell growth at 10 uM after 48 hrs by SRB assay relative to control; details: HOP-92, 48 h, read-out: Activity; method in brief: as §1
NCI-H226 = assay: Cytotoxicity against human NCI-H226 cells assessed as cell growth at 10 uM after 48 hrs by SRB assay relative to control; details: NCI-H226, 48 h, read-out: Activity; method in brief: as §2
NCI-H23 = assay: Cytotoxicity against human NCI-H23 cells assessed as cell growth at 10 uM after 48 hrs by SRB assay relative to control; details: NCI-H23, 48 h, read-out: Activity; method in brief: as §2
NCI-H460 = assay: Cytotoxicity against human NCI-H460 cells assessed as cell growth at 10 uM after 48 hrs by SRB assay relative to control; details: NCI-H460, 48 h, read-out: Activity; method in brief: as §2
NCI-H522 = assay: Cytotoxicity against human NCI-H522 cells assessed as cell growth at 10 uM after 48 hrs by SRB assay relative to control; details: NCI-H522, 48 h, read-out: Activity; method in brief: as §2
COLO 205 = assay: Cytotoxicity against human COLO205 cells assessed as cell growth at 10 uM after 48 hrs by SRB assay relative to control; details: COLO 205, 48 h, read-out: Activity; method in brief: as §1
HCT-116 = assay: Cytotoxicity against human HCT116 cells assessed as cell growth at 10 uM after 48 hrs by SRB assay relative to control; details: HCT-116, 48 h, read-out: Activity; method in brief: as §1
HCT-15 = assay: Cytotoxicity against human HCT15 cells assessed as cell growth at 10 uM after 48 hrs by SRB assay relative to control; details: HCT-15, 48 h, read-out: Activity; method in brief: as §1
SF-268 = assay: Cytotoxicity against human SF268 cells assessed as cell growth at 10 uM after 48 hrs by SRB assay relative to control; details: SF-268, 48 h, read-out: Activity; method in brief: as §2
SF-295 = assay: Cytotoxicity against human SF295 cells assessed as cell growth at 10 uM after 48 hrs by SRB assay relative to control; details: SF-295, 48 h, read-out: Activity; method in brief: as §2
SF-539 = assay: Cytotoxicity against human SF539 cells assessed as cell growth at 10 uM after 48 hrs by SRB assay relative to control; details: SF-539, 48 h, read-out: Activity; method in brief: as §2
SNB-75 = assay: Cytotoxicity against human SNB75 cells assessed as cell growth at 10 uM after 48 hrs by SRB assay relative to control; details: SNB-75, 48 h, read-out: Activity; method in brief: as §3
LOX IMVI = assay: Cytotoxicity against human LOXIMVI cells assessed as cell growth at 10 uM after 48 hrs by SRB assay relative to control; details: read-out: Activity; method in brief: as §1
SK-MEL-5 = assay: Cytotoxicity against human SK-MEL-5 cells assessed as cell growth at 10 uM after 48 hrs by SRB assay relative to control; details: SK-MEL-5, 48 h, read-out: Activity; method in brief: as §2
ACHN = assay: Cytotoxicity against human ACHN cells assessed as cell growth at 10 uM after 48 hrs by SRB assay relative to control; details: read-out: Activity; method in brief: as §1

| SMILES | growth at 10 µM (M14) [%] | growth at 10 µM (SK-MEL-2) [%] | growth at 10 µM (UACC-257) [%] | growth at 10 µM (OVCAR-3) [%] | growth at 10 µM (OVCAR-8) [%] | growth at 10 µM (SK-OV-3) [%] | growth at 10 µM (A498) [%] | growth at 10 µM (RXF 393) [%] | growth at 10 µM (TK-10) [%] | growth at 10 µM (UO-31) [%] | growth at 10 µM (DU-145) [%] | growth at 10 µM (MDA-MB-231) [%] | growth at 10 µM [1] [%] | growth at 10 µM (T47D) [%] | growth at 10 µM (K562) [%] | growth at 10 µM (A549) [%] | growth at 10 µM (HOP-92) [%] | growth at 10 µM (NCI-H226) [%] | growth at 10 µM (NCI-H23) [%] | growth at 10 µM (NCI-H460) [%] | further results |
| --- | --- | --- | --- | --- | --- | --- | --- | --- | --- | --- | --- | --- | --- | --- | --- | --- | --- | --- | --- | --- | --- |
| O=C1c2ccccc2C(=O)c2c1cc(Sc1ccc(Cl)cc1)c1nsnc21 | 105 | 109 | 95.5 | 119 | 88.6 | 109 | 93 | 118 | 140 | 79.5 | 117 | 89 | 103 | 85 | 94.9 | 104 | 94.8 | 104 | 100 | 103 | growth at 10 µM (MDA-MB-435): 107%; growth at 10 µM (NCI-H522): 93.4%; growth at 10 µM (COLO 205): 121%; growth at 10 µM (HCT-116): 98.2%; growth at 10 µM (HCT-15): 98.1%; growth at 10 µM (SF-268): 105%; growth at 10 µM (SF-295): 97.3%; growth at 10 µM (SF-539): 107%; growth at 10 µM (SNB-75): 91.7%; growth at 10 µM (LOX IMVI): 83.2% |
| Cc1cc(C)cc(Sc2cc3c(c4nsnc24)C(=O)c2ccccc2C3=O)c1 | 100 | 108 | 116 | 118 | 92.2 | 97.5 | 93.6 | 112 | 132 | 69.1 | 122 | 99.2 | 105 | 81.1 | 75.6 | 107 | 93.5 | 88 | 90.4 | 105 | growth at 10 µM (MDA-MB-435): 105%; growth at 10 µM (SK-MEL-5): 107%; growth at 10 µM (ACHN): 98%; growth at 10 µM (NCI-H522): 106%; growth at 10 µM (COLO 205): 106%; growth at 10 µM (HCT-116): 92.3%; growth at 10 µM (HCT-15): 90.9%; growth at 10 µM (SF-268): 108%; growth at 10 µM (SF-295): 91.1%; growth at 10 µM (SF-539): 94.9%; growth at 10 µM (SNB-75): 80.6%; growth at 10 µM (LOX IMVI): 90.2% |
| O=C1c2ccccc2C(=O)c2c1cc(Sc1ccccc1)c1nsnc21 | 106 | 112 | 92.8 | 96.7 | 82.3 | 106 | 95 | 114 | 143 | 80.1 | 103 | 66.7 | 95.9 | 93.2 | 52 | 106 | 118 | 102 | 79.2 | 101 | growth at 10 µM (SK-MEL-5): 85.7%; growth at 10 µM (NCI-H522): 94.9%; growth at 10 µM (COLO 205): 118%; growth at 10 µM (HCT-116): 90.1%; growth at 10 µM (HCT-15): 93.9%; growth at 10 µM (SF-268): 102%; growth at 10 µM (SF-295): 106%; growth at 10 µM (SF-539): 107%; growth at 10 µM (SNB-75): 96.1%; growth at 10 µM (LOX IMVI): 42% |
| O=C1c2ccccc2C(=O)c2c1cc(SCc1ccccc1)c1nsnc21 | 86.5 | -3.95 | 58.9 | 25.3 | 6.01 | 80.3 | 88.6 | 68.1 | 130 | 73.8 | 82.2 | -13.4 | 60 | -46.1 | 10.5 | 102 | -14.4 | 101 | 55.3 | 92 | growth at 10 µM (MDA-MB-435): -48.3%; growth at 10 µM (SK-MEL-5): 22.5%; growth at 10 µM (NCI-H522): 78.9%; growth at 10 µM (COLO 205): 103%; growth at 10 µM (HCT-116): 53.1%; growth at 10 µM (HCT-15): 54.7%; growth at 10 µM (SF-268): 56%; growth at 10 µM (SF-295): 91.6%; growth at 10 µM (SF-539): 68.3%; growth at 10 µM (SNB-75): 39.6%; growth at 10 µM (LOX IMVI): 7.49% |
